# EBV gp42 block – blocks Epstein-Barr virus glycoprotein 42 binding | Fluorescence polarization binding assay, mP read-out | inhibition, % (tested at 21.74 µM) | 220,000 compounds, 0.42% hits; in the data active means inhibition above about 50%
# Target sequence (Q1HVG2 whole entry, looked up): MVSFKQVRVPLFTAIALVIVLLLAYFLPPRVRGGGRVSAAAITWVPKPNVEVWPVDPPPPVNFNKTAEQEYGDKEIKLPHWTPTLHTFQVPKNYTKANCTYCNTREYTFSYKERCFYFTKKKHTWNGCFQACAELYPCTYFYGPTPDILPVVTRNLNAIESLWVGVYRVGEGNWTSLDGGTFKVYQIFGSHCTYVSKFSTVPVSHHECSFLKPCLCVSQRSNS
# NS3 helicase inh – HCV NS3 helicase inhibition | NS3 helicase DNA unwinding, Cy5 molecular beacon fluorescence | inhibition, % at 10.9 µM | 290,000 compounds, 0.56% hits;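 active means inhibition above the mean of all tested compounds plus 3 SD, set per campaign, cut at about 35% in these data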;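 further: 0% = DMSO wells and 100% = thioflavine S control wells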
#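 Test system: hepatitis C virus NS3 helicase domain fragment enzyme. Also added: annealed dual-labelled DNA beacon duplex, ATP-started. Timing: 60 min unwinding reaction at 25 °C after ATP addition. Technique: Cy5 fluorescence. Measure: % inhibition of unwinding.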
# MEX-5 binding – C. elegans MEX-5 TCR-2 RNA binding activity | activity score (negative = inhibition of binding), % at 10 µM | 300,000 compounds, 0.38% hits | Q9XUB2 | MEX-5/FITC-TCR2 RNA binding, fluorescence polarization; hits give low values | AID 1832;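 active means inhibition past about -25% in most replicates, and total fluorescence under double the plate's negative control median, limit read from the data; inconclusive means replicates evenly split on the limit, or fluorescence at least double controls; inactive means too little inhibition in most replicates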;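 further: 0% = DMSO and -100% = 5 µM competing unlabeled TCR2 RNA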
# Target sequence (Q9XUB2 whole entry, looked up): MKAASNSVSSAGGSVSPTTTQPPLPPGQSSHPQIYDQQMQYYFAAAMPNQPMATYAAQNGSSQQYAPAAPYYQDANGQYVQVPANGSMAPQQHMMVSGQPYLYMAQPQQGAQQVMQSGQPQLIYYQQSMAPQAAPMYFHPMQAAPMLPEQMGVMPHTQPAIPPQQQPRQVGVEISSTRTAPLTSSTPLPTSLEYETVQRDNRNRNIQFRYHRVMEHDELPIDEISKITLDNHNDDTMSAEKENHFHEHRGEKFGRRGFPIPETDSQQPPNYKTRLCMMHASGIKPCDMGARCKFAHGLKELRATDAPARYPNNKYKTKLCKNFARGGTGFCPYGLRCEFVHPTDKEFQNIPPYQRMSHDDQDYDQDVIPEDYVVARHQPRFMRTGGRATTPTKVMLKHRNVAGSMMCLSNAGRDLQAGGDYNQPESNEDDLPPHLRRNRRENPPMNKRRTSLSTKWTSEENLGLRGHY
# core dimer inh – HCV core protein dimerization inhibition; AID 1899; inhibition, % at 5 µM; TR-FRET GST/Flag-core106 dimerization, 1536-well; 300,000 compounds, 0.33% hits;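 active means inhibition above the mean of all tested compounds plus 3 SD, set per screening campaign, cut at about 45% in these data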
#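 System – GST-tagged and Flag-tagged HCV core protein residues 1-106 · Repeats – one well for each compound · Technique – TR-FRET 671 and 617 nm emission · Doses – one concentration, 5 µM, in 0.5% DMSO · Times – 4 h, 22.5 °C incubation · Also added – Eu donor and XL665 acceptor anti-tag antibodies · Measure – percent inhibition of core106 dimerization signal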
# EBNA-1 inh – blocks EBNA-1 binding to DNA | EBNA-1 DNA binding, fluorescence polarization | inhibition, % at 14.8 µM | 300,000 compounds, 0.34% hits | AID 1950; in the data active means inhibition above about 28%
# ZTA counter – blocks Epstein-Barr virus ZTA, an EBNA-1 counter-screen. P03206. ZTA-DNA binding, fluorescence polarization. inhibition, % at 11 µM. 320,000 compounds, 0.15% hits. AID 2234; in the data active means inhibition above about 33%
# An asterisk follows results filed as active; ? = inconclusive; . = no result given. This is a sample that favours compounds with a hit; in the whole collection about 1.7% have one here.
SMILES,EBV gp42 block,NS3 helicase inh,MEX-5 binding,core dimer inh,EBNA-1 inh,ZTA counter
N#Cc1c(N2CCN(C(=O)c3ccccc3Cl)CC2)nc(-c2ccccc2)c2c1CCCC2,-36.0,0.4,5.6,-0.9,-3.8,7.6
CCCC1=Nc2cc(C(=O)N3CCN(c4ccccn4)CC3)ccc2Sc2ccc(C)cc21,.,0.1,1.9,24.2,-3.5,1.6
Cc1cc(=O)oc2cc(OCC(=O)c3ccc4c(c3)NC(=O)CO4)ccc12,-34.7,2.5,0.6,63.2*,17.9,15.7
N#C/C(=N\Nc1ccc(Cl)cc1)C(=O)c1ccsc1,-3.7,10.2,-38.5*,0.2,4.9,6.0
Cc1ccc(-c2c(CC(=O)O)c(C)nc3sc4c(c23)CCCC4)cc1,.,30.4,-1.5,7.7,1.0,2.9
CCN(CC)S(=O)(=O)c1ccc(C)c(NC(=O)COC(=O)CCC(=O)c2cccs2)c1,.,.,.,.,.,-0.6
COc1cccc2cc(/C(C)=N/Nc3nc(-c4cc(C)ccc4C)cs3)c(=O)oc12,-29.9,28.1,1.8,75.8*,6.9,6.2
O=C(Nc1ccccc1-c1nc2ccccc2[nH]1)c1sc2ccccc2c1Cl,-21.1,11.4,1.2,2.5,-4.3,8.0
CC1(C)C=C2C(=NN(c3ccccc3)C(N)=C2C#N)CO1,.,3.8,0.7,30.8,6.4,27.7
O=c1[nH]n2c(=O)c3c([nH]c2c1N=Nc1cccc(Cl)c1)CCC3,52.4*,31.3,-4.3,11.7,-3.9,1.0
O=C(CSc1nnnn1-c1ccccc1)NC(=O)NCc1ccco1,46.4,6.8,2.8,60.1*,-9.5,-2.3
O=C1CC(c2ccco2)Cc2nc(Nc3nc(-c4ccccc4)c4ccccc4n3)ncc21 (stereo unspecified),-13.1,6.8,-0.8,59.1*,9.6,8.9
COc1ccc(S(=O)(=O)C(C#N)c2nc3ccccc3nc2N2CCC(C)CC2)cc1 (stereo unspecified),.,.,-46.9*,8.0,-9.6,-3.4
c1ccc(-c2cn3nc4c(nc3n2)CCCC4)cc1,63.4*,1.5,-36.8*,6.8,1.7,9.1
CCCCOC(=O)Cn1c2ccc(OC)cc2c2nc3ccccc3nc21,79.0*,9.3,-28.4*,-1.2,6.4,-4.7
O=C(NCC(F)(F)F)c1ccc(S(=O)(=O)N2CCN(C(=O)C3CCCO3)CC2)cc1 (stereo unspecified),.,.,.,.,.,-5.5
NNc1ncnc2scc(-c3ccc(Cl)cc3)c12,5.7,-10.6,1.6,-2.5,-11.9,-5.8
CC(=O)O[C@]1(C(C)=O)CC[C@H]2[C@@H]3C=CC4=CC(=O)C=C[C@]4(C)[C@H]3CC[C@@]21C,.,-9.9,0.2,-2.3,-10.3,1.9
CC(C)OCCCN1CC(=O)N2C(c3ccccc3)c3[nH]c4ccccc4c3C[C@H]2C1=O (stereo partly specified),.,3.7,1.7,-8.1,-1.7,-4.3
CC(C)CN(C(=O)CCCOc1ccc(Cl)cc1Cl)c1c(N)n(Cc2ccccc2)c(=O)[nH]c1=O,.,.,3.3,4.1,2.5,3.5
Cc1cc(/C=C2/C(=N)N3C(c4ccccc4)=CSC3=NC2=O)c(C)n1-c1ccccc1,-49.4,15.3,3.1,44.9,-1.5,15.0
Nn1c(SCC(=O)NC(=O)NCc2ccco2)nnc1-c1ccc(OC(F)F)cc1,62.3*,2.5,0.0,78.9*,-0.8,-2.5
Cc1ccccc1OCC(=O)N/N=C/c1ccc([N+](=O)[O-])o1,-9.7,35.5,3.1,12.8,3.1,15.4
CCOC(=O)/C(C#N)=C\c1ccc(N2CCN(C/C=C/c3ccccc3)CC2)cc1,130.7*,-6.2,?,0.7,23.8,-16.7
Cc1ccc(/C=C2\SC(N3CCN(C(c4ccccc4)c4ccccc4)CC3)=NC2=O)o1,-13.9,12.6,0.3,60.3*,2.7,-1.1
SMILES,EBV gp42 block,NS3 helicase inh,MEX-5 binding,core dimer inh,EBNA-1 inh,ZTA counter
Cc1ccc(C2C(C=Nc3c(C)n(C)n(-c4ccccc4)c3=O)=C(c3ccccc3)Oc3ccccc32)cc1 (stereo unspecified),-14.8,0.6,-0.6,46.4*,-6.3,-10.6
c1ccc(OCc2nnc3sc(C4COc5ccccc5O4)nn23)cc1 (stereo unspecified),-4.0,11.6,-0.8,51.1*,-5.3,16.0
C=Cc1ncc(OC)c2c1[nH]c1ccccc12,.,.,-0.3,-4.1,9.0,12.3
O=C(CNC(=O)/C=C/c1ccco1)N=Nc1c(O)[nH]c2ccccc12,.,19.4,-29.3*,12.6,8.6,11.0
O=C(COc1ccccc1Cl)NC1CC1,.,6.0,-1.2,-2.0,3.7,18.6
Cc1nnc(SCC2=C(C(=O)O)N3C(=O)C(NC(=O)Cc4ccccc4)C3SC2)s1 (stereo unspecified),.,.,.,.,.,2.0
O=c1[nH]c(/C=C/c2cccc3ccccc23)nc2ccccc12,-100.4,4.8,-49.7*,14.2,-2.0,12.1
Cc1cc(C)c2sc(NNC(=O)c3ccc(S(=O)(=O)N4CCc5ccccc5C4)cc3)nc2c1,1.9,3.6,-1.8,64.2*,6.0,22.0
Cc1ccc(C)n1-c1sccc1C(=O)O,9.6,24.5,-36.0*,.,.,.
CCOc1ccccc1CNC(=O)c1ccc(NC(=O)C2=C(C)OCCS2)cc1,.,-3.7,-2.1,8.2,1.4,17.3
Cc1cccc(N2CCN(S(=O)(=O)c3ccc4[nH]c(=O)ccc4c3)CC2)c1C,.,-22.6,0.2,31.6,-0.7,-0.2
CCN=C1NN=C(c2cc(C)n(Cc3ccco3)c2C)CS1,-19.0,29.4,-1.0,48.3*,-4.1,-4.1
COc1ccc(N=C2NC(=O)/C(=C/c3ccco3)S2)cc1,-7.0,25.0,1.4,-1.1,5.9,-5.5
O=C(COC(=O)c1cccc(S(=O)(=O)N2CCN(c3ccccc3)CC2)c1)NCc1ccco1,5.4,8.2,0.8,82.4*,7.0,-4.3
COc1cc(C2Nc3cccc4cccc(c34)N2)ccc1O,.,19.1,-10.9,16.4,4.0,8.5
CCSc1nnc(NC(=O)C2Cc3ccccc3CN2S(=O)(=O)CC)s1 (stereo unspecified),-13.5,-3.4,-1.1,49.0*,-5.0,3.6
CCN(CC(=O)Nc1c(F)cccc1F)C(=O)CCc1nc2sc3c(c2c(=O)[nH]1)CCCC3,.,.,0.5,28.9,6.6,-4.7
Cc1ccc(Nc2ccc([N+](=O)[O-])ccc2=O)cc1,.,.,-27.5*,-3.0,-10.8,5.8
COc1ccc(-c2oc3ccccc3c2C#Cc2cncn2C)cc1,.,.,.,.,.,25.0
Cc1ccc(CNS(=O)(=O)NCc2ccc(Cl)cc2)cc1,-8.4,-12.7,-1.4,8.8,-0.4,10.0
Cc1ccc(N/N=C(\C#N)C(=O)c2ccsc2)cc1,-13.8,11.7,-0.8,-0.5,-6.7,-2.8
O=[N+]([O-])CC(=Nc1ccc(Cl)cc1)N/N=C\c1oc(O)c2ccccc12,-23.3,8.3,-4.6,60.6*,3.3,-6.5
CSC1=NSC2=NC(=O)/C(=C\c3coc4ccccc4c3=O)C(=N)N12,76.5*,20.0,.,6.0,9.3,4.7

# From PubChem BioAssay
